The values that follow come from ChEMBL document CHEMBL1144220, “Screening helix-threading peptides for RNA binding using a thiazole orange displacement assay” (Bioorg Med Chem, 2008).

A short description of assay [1]: Displacement of thiazole orange from RNA A by fluorescent intercalator displacement assay. The method, boiled down: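 Pre-formed complex of RNA A (100 nM) with thiazole orange (50 nM), in 50 mM Bis-Tris·HCl pH 7.0, 100 mM NaCl, 10 mM MgCl2, 15 min. Added to a peptide titration and held ~15 min at 25 °C. Fluorescence read at ex 485 / em 535 nm, minus dye-only background. […] Three independent runs, mean ± SD.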

A further assay has as its system RNA A (synthetic). In words: Binding affinity to RNA A by quantitative ribonuclease V1 footprinting assay.

Square brackets hold non-standard residues; d marks the D form. Peptide text beside a SMILES is read from it. * marks the point of attachment. X1 = C=CCc1ccc(-c2cc(Nc3ccc(CN)cc3)c3cccc(C(=O)*)c3n2)cc1; X2 = C=CCc1ccc(-c2cc(Nc3ccccc3)c3cccc(C(=O)*)c3n2)cc1; AllylGly = C=CC[C@H](N)C(=O)O; Dap = NC[C@H](N)C(=O)O Where only a bound is given, the exact number is not on record here.

Take `NC[C@H]1O[C@H](O[C@H]2[C@H](O)[C@@H](O[C@H]3O[C@H](CO)[C@@H](O)[C@H](N)[C@H]3O)[C@H](N)C[C@@H]2N)[C@H](O)[C@@H](O)[C@@H]1O` [KANAMYCIN]: in assay [1], the Kd was > 100 µM.
Consider `N=C(N)NCCC[C@@H]1NC(=O)c2cccc3c(Nc4ccccc4)cc(nc23)-c2ccc(cc2)C/C=C/C[C@@H](C(N)=O)NC(=O)CNC1=O`, for which the Kd in assay [1] is 3.9 µM.
Regarding `NCCCC[C@H]1NC(=O)[C@@H](Cc2ccccc2)NC(=O)[C@H](CN)NC(=O)c2cccc3c(Nc4ccc(CN)cc4)cc(nc23)-c2ccc(cc2)C/C=C/C[C@@H](C(N)=O)NC1=O`, the Kd in assay [1] came out at 4.4 µM. In the assay with RNA A (synthetic), this compound displayed a Binding affinity of 8.6 µM.
For `N=C(N)NCCC[C@@H]1NC(=O)c2cccc3c(Nc4ccccc4)cc(nc23)-c2ccc(cc2)C/C=C/C[C@@H](C(N)=O)NC(=O)[C@H](CC(N)=O)NC(=O)[C@H](CC(N)=O)NC1=O`, the affinity in assay [1], expressed as Kd, was 1.4 µM.
`CC(C)C[C@@H]1NC(=O)[C@H](CC(N)=O)NC(=O)[C@H](CCCNC(=N)N)NC(=O)c2cccc3c(Nc4ccccc4)cc(nc23)-c2ccc(cc2)C/C=C/C[C@@H](C(N)=O)NC1=O` registered a dissociation constant Kd in assay [1] of 18.9 µM.
Turning to `NCCCC[C@H]1NC(=O)[C@H](Cc2ccccc2)NC(=O)[C@H](CN)NC(=O)c2cccc3c(Nc4ccc(CN)cc4)cc(nc23)-c2ccc(cc2)C/C=C/C[C@@H](C(N)=O)NC1=O`, the equilibrium dissociation constant (Kd) in assay [1] is 2.7 µM. The compound also registered a Binding affinity in the assay on RNA A (synthetic) of 2.3 µM.
In assay [1], `CC(C)C[C@@H]1NC(=O)[C@H](CCCNC(=N)N)NC(=O)c2cccc3c(Nc4ccccc4)cc(nc23)-c2ccc(cc2)C/C=C/C[C@@H](C(N)=O)NC(=O)[C@H](CC(N)=O)NC1=O` displayed a Kd of 6.2 µM.
Consider `C=CCc1ccc(-c2cc(Nc3ccccc3)c3cccc(C(=O)N[C@@H](CCCNC(=N)N)C(=O)N[C@@H](CC(C)C)C(=O)N[C@@H](CC(C)C)C(=O)N[C@@H](CC=C)C(N)=O)c3n2)cc1`, for which the Kd in assay [1] was > 30 µM.
Turning to `NCCCC[C@@H]1NC(=O)[C@H](CN)NC(=O)c2cccc3c(Nc4ccc(CN)cc4)cc(nc23)-c2ccc(cc2)C/C=C/C[C@@H](C(N)=O)NC(=O)CNC1=O`, in assay [1], binding was characterised by a dissociation constant (Kd) of 0.22 µM. The compound further came in with a Binding affinity with RNA A (synthetic) of 0.05 µM.
For the compound `N=C(N)NCCC[C@@H]1NC(=O)c2cccc3c(Nc4ccccc4)cc(nc23)-c2ccc(cc2)C/C=C/C[C@@H](C(N)=O)NC1=O`, the Kd in assay [1] came out at 3.6 µM.
As to `NC[C@@H]1O[C@H](O[C@H]2[C@@H](O)[C@H](O[C@H]3[C@@H](O)[C@H](N)C[C@H](N)[C@H]3O[C@H]3O[C@H](CN)[C@@H](O)[C@H](O)[C@H]3N)O[C@@H]2CO)[C@H](N)[C@@H](O)[C@@H]1O`, the equilibrium dissociation constant (Kd) in assay [1] was > 60 µM.
The same measure, in the same setting: to `CC(C)C[C@H]1NC(=O)[C@H](CCCNC(=N)N)NC(=O)c2cccc3c(Nc4ccccc4)cc(nc23)-c2ccc(cc2)C/C=C/C[C@@H](C(N)=O)NC(=O)[C@@H](CC(C)C)NC1=O` belongs 10.1 µM.
In assay [1], `NCCCC[C@H]1NC(=O)CNC(=O)[C@H](CN)NC(=O)c2cccc3c(Nc4ccc(CN)cc4)cc(nc23)-c2ccc(cc2)C/C=C/C[C@@H](C(N)=O)NC1=O` came in with an Activity of 96% and a Kd of 0.6 µM. In the assay with RNA A (synthetic), this compound showed a Binding affinity of 0.27 µM.
As for `C=CCc1ccc(-c2cc(Nc3ccccc3)c3cccc(C(=O)N[C@@H](CCCNC(=N)N)C(=O)N[C@H](CC(C)C)C(=O)N[C@H](CC(C)C)C(=O)N[C@@H](CC=C)C(N)=O)c3n2)cc1`, the Kd in assay [1] is > 30 µM.
With `CC(C)[C@H](NC(=O)[C@H](CO)NC(=O)CCCN)C(=O)NCc1ccc(Nc2ccnc3c(C(=O)N[C@@H](CCCNC(=N)N)C(N)=O)cccc23)cc1`, in assay [1], binding was put at a Kd of 13.2 µM. For the same compound, the Binding affinity with RNA A (synthetic) came out at 3.3 µM.
Consider `N=C(N)NCCC[C@@H]1NC(=O)c2cccc3c(Nc4ccccc4)cc(nc23)-c2ccc(cc2)C/C=C/C[C@@H](C(N)=O)NC(=O)CNC(=O)[C@H](CCCCN)NC1=O`, for which the affinity in assay [1], expressed as Kd, was 0.35 µM.
In assay [1], `C=CCc1ccc(-c2cc(Nc3ccc(CN)cc3)c3cccc(C(=O)N[C@@H](CN)C(=O)N[C@@H](CCCCN)C(=O)NCC(=O)N[C@@H](CC=C)C(N)=O)c3n2)cc1` (X1-[Dap]KG[AllylGly]-NH2) yielded a Kd of 0.71 µM. This compound displayed a Binding affinity with RNA A (synthetic) of 0.33 µM.
The compound `C=CCc1ccc(-c2cc(Nc3ccccc3)c3cccc(C(=O)N[C@@H](CCCNC(=N)N)C(=O)N[C@@H](CC(N)=O)C(=O)N[C@@H](CC(N)=O)C(=O)N[C@@H](CC=C)C(N)=O)c3n2)cc1` (X2-RNN[AllylGly]-NH2) had a Kd in assay [1] of 14.2 µM.
`CC(C)C[C@@H]1NC(=O)[C@H](CC(C)C)NC(=O)[C@H](CCCNC(=N)N)NC(=O)c2cccc3c(Nc4ccccc4)cc(nc23)-c2ccc(cc2)C/C=C/C[C@@H](C(N)=O)NC1=O`: the Kd in assay [1] is > 30 µM.
For the compound `N=C(N)NCCC[C@@H]1NC(=O)c2cccc3c(Nc4ccccc4)cc(nc23)-c2ccc(cc2)C/C=C/C[C@@H](C(N)=O)NC(=O)[C@@H](CC(N)=O)NC(=O)[C@@H](CC(N)=O)NC1=O`, the Kd in assay [1] stood at 13.4 µM.
